The values below come from ChEMBL document CHEMBL1938280, “Weight loss effects of quaternary salts of 5-amino-1-(chloromethyl)-1,2-dihydro-3H-benz[e]indoles; structure-activity relationships” (Bioorg Med Chem, 2012).

Series [1] relates to Mus musculus. Briefly: Induction of weight loss in C3H/HeN mouse at 1.4 umol/kg, ip after 60 days (reference value: 31.5 +/- 8.2 %). Format: functional.
Series [2] deals with Mus musculus. Kind of series: Induction of weight loss in C3H/HeN mouse at 0.47 umol/kg, ip after 60 days (reference value: 27.7 +/- 4.6 %). The format is functional.
In series [3] the test system is Mus musculus. Briefly: Induction of weight loss in C3H/HeN mouse at 4.2 umol/kg, ip after 60 days (reference value: 30.1 +/- 5.9 %). The format is functional.
For series [4], the system named is Mus musculus. Briefly: Toxicity in C3H/HeN mouse assessed as perceptible deterioration in health at 4.2 uM/kg, ip after 60 days. The format is organism-based. Particulars: in vivo, 1440 h. An outline of the steps: (§1)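 Male C3H/HeN mice, about 50 days old and in groups of 4, received one ip dose in 42% aqueous DMSO on day 1 after 7–10 days of baseline monitoring; vehicle-only animals served as controls. Food and water intake and body weight were recorded 2–3 times weekly for 60 days. General health was checked by observing clinical signs.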

In series [5] the test system is Mus musculus. Kind of series: Toxicity in C3H/HeN mouse assessed as loss of appetite at 4.2 uM/kg, ip after 60 days. The format is organism-based. Particulars: in vivo, 1440 h. In short, it runs like this:
as §1

The subject of series [6] is Mus musculus. Briefly: Toxicity in C3H/HeN mouse assessed as difficulty in eating at 4.2 uM/kg, ip after 60 days. Particulars: in vivo, 1440 h. The format is organism-based.
For series [7], the system named is Mus musculus. Kind of series: Toxicity in C3H/HeN mouse assessed as difficulty in drinking at 4.2 uM/kg, ip after 60 days. The format is organism-based. The settings on record: in vivo, 1440 h.
The subject of series [8] is Mus musculus. Kind of series: Induction of weight loss in C3H/HeN mouse at 0.14 umol/kg, ip after 60 days (reference value: 41.6 +/- 8.7 %). Format: functional.
For series [9], the system named is Mus musculus. Briefly: Induction of weight loss in C3H/HeN mouse at 0.42 umol/kg, ip after 60 days (reference value: 23.6 +/- 3.7 %). The format is functional.
For series [10], the system named is Mus musculus. Kind of series: Induction of weight loss in C3H/HeN mouse at 1.4 umol/kg, ip after 60 days (reference value: 26.1 +/- 7.9 %). Format: functional.
For series [11], the system named is Mus musculus. Briefly: Induction of weight loss in C3H/HeN mouse at 4.2 umol/kg, ip after 60 days (reference value: 26.1 +/- 7.8 %). Format: functional.
Series [12] relates to Mus musculus. Briefly: Toxicity in C3H/HeN mouse assessed as mortality at 4.2 umol/kg, ip after 15 days. Particulars: in vivo, 360 h. The format is organism-based. In short, it runs like this: (§2)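 Male C3H/HeN mice, about 50 days old, in groups of 4. Baseline body weight and food and water intake were recorded for 7–10 days before treatment. A single ip injection in 42% aqueous DMSO was given on day 1, with vehicle-only controls. Body weight and food and water intake were then monitored 2–3 times per week for 60 days, with deaths noted.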

Series [13] concerns Mus musculus. Briefly: Toxicity in C3H/HeN mouse assessed as mortality at 4.2 umol/kg, ip. The format is organism-based. The settings on record: in vivo. In short, it runs like this: as §2
The subject of series [14] is Mus musculus. Kind of series: Induction of weight loss in C3H/HeN mouse at 4.2 umol/kg, ip after 60 days (reference value: 27.7 +/- 4.6 %). The format is functional.
Series [15] relates to Mus musculus. Briefly: Induction of weight loss in C3H/HeN mouse at 12.6 umol/kg, ip after 60 days (reference value: 18.8 +/- 1.8 %). The format is functional.
The subject of series [16] is Mus musculus. Briefly: Induction of weight loss in C3H/HeN mouse at 37.8 umol/kg, ip after 60 days (reference value: 31.5 +/- 8.2 %). The format is functional.
For series [17], the system named is Mus musculus. Briefly: Induction of weight loss in C3H/HeN mouse at 37.8 umol/kg, ip after 60 days (reference value: 23.9 +/- 4.6 %). Format: functional.
In series [18] the test system is Mus musculus. Kind of series: Induction of weight loss in C3H/HeN mouse at 50.2 umol/kg, ip after 60 days (reference value: 27.4 +/- 9.4 %). The format is functional.
For series [19], the system named is Mus musculus. Kind of series: Toxicity in C3H/HeN mouse assessed as mortality at 117 umol/kg, ip. Format: organism-based. Particulars: in vivo. An outline of the steps:
as §2

Series [20] concerns Mus musculus. Kind of series: Induction of weight loss in C3H/HeN mouse at 37.8 umol/kg, ip after 60 days (reference value: 35.6 +/- 3.1 %). Format: functional.
The test system of series [21] is Mus musculus. Kind of series: Induction of weight loss in C3H/HeN mouse at 4.2 umol/kg, ip after 60 days (reference value: 33.3 +/- 5.0 %). The format is functional.
Series [22] relates to Mus musculus. Kind of series: Toxicity in C3H/HeN mouse assessed as mortality at 12.6 umol/kg, ip. The format is organism-based. Particulars: in vivo. An outline of the steps: as §2
Series [23] deals with Mus musculus. Kind of series: Induction of weight loss in C3H/HeN mouse at 12.6 umol/kg, ip after 60 days (reference value: 41.6 +/- 8.7 %). The format is functional.
Series [24] has as its system Mus musculus. Kind of series: Induction of weight loss in C3H/HeN mouse at 377 umol/kg, ip after 60 days (reference value: 24.5 +/- 3.5 %). Format: functional.
For series [25], the system named is Mus musculus. Kind of series: Induction of weight loss in C3H/HeN mouse at 1130 umol/kg, ip after 18 days (reference value: 12.8 +/- 1.5 %). The format is functional.

With `Cn1c(C[N+](C)(C)Cc2ccc(/C=C/C(=O)N3CC(CCl)c4c3cc(N)c3ccccc43)cc2)ccc1[N+](=O)[O-].[Br-]` (centres undefined), the Activity in the series with Mus musculus [1] is on record as 19%; in the series on Mus musculus [2], 38.3%; in the series on Mus musculus [3], -4.1%; with Mus musculus [4], “Non-toxic”; in the series with Mus musculus [5], “Non-toxic”; with Mus musculus [6] it was “Non-toxic”. Also, in the series on Mus musculus [7], the Activity entry is recorded as “Non-toxic”.

In the case of `Cn1c(C[N+](C)(C)Cc2ccc(/C=C/C(=O)N3CC(CCl)c4c3cc(N)c3ccccc43)cc2)ccc1S(C)(=O)=O.[Br-]` (centres undefined), the Activity is 44.1% in the series on Mus musculus [8], -7.6% in the series with Mus musculus [9] and -22.8% in the series with Mus musculus [10].

In the case of `CN(Cc1ccc(/C=C/C(=O)N2CC(CCl)c3c2cc(N)c2ccccc32)cc1)Cc1ccc([N+](=O)[O-])n1C` (centres undefined), the Activity is on record as 21% with Mus musculus [11] and “Toxic” with Mus musculus [12].

On to `C[N+](C)(C)Cc1ccc(/C=C/C(=O)N2CC(CCl)c3c2cc(N)c2ccccc32)cc1.[Cl-]` (centres undefined), for which the figures for the Activity in the series on Mus musculus [2] and in the series on Mus musculus [13] were 17% and “Toxic”, respectively.

Regarding `Cn1c(C[N+](C)(C)Cc2ccc(/C=C/C(=O)N3CC(CCl)c4c3cc(O)c3ccccc43)cc2)ccc1[N+](=O)[O-].[Br-]` (centres undefined), the Activity with Mus musculus [14] was 18.8%.

As to `Cn1c(C[N+](C)(C)Cc2ccc(/C=C/C(=O)N3CC(CO)c4c3cc(N)c3ccccc43)cc2)ccc1[N+](=O)[O-].[Br-]` (centres undefined), the Activity in the series on Mus musculus [15] was 23.7%; with Mus musculus [16] it was 18.8%.

As for `Cn1c(C[N+](C)(C)Cc2ccc(/C=C/C(=O)N3CC(CO)c4c3cc(N)c3ccccc43)cc2)ccc1S(C)(=O)=O.[Br-]` (centres undefined), the Activity in the series with Mus musculus [17] was 36.8%; in the series on Mus musculus [18], 42.6%; in the series with Mus musculus [19] it was “Toxic”.

`CC1CN(C(=O)/C=C/c2ccc(C[N+](C)(C)Cc3ccc([N+](=O)[O-])n3C)cc2)c2cc(N)c3ccccc3c21.[Br-]` (centres undefined): the Activity was determined as 26% in the series with Mus musculus [14] and 43.2% with Mus musculus [20].

Take `CC1CN(C(=O)/C=C/c2ccc(C[N+](C)(C)Cc3ccc(S(C)(=O)=O)n3C)cc2)c2cc(N)c3ccccc3c21.[Br-]` (centres undefined): the Activity in the series with Mus musculus [20] was 30.4%.

`Cn1c(C[N+](C)(C)CCCCCC(=O)N2CC(CCl)c3c2cc(N)c2ccccc32)ccc1S(C)(=O)=O.O=C([O-])C(F)(F)F` (centres undefined): the Activity in the series with Mus musculus [21] is given as 16.8%; in the series on Mus musculus [22], “Toxic”.

On to `Cn1c(C[N+](C)(C)CCCCCCC(=O)N2CC(CCl)c3c2cc(N)c2ccccc32)ccc1S(C)(=O)=O.O=C([O-])C(F)(F)F` (centres undefined), for which the results for the Activity in the series with Mus musculus [21] and with Mus musculus [23] were 11.6% and 2.9%, respectively.

For `CN(N=O)C(=O)N[C@@H](C=O)[C@@H](O)[C@H](O)[C@H](O)CO` [STREPTOZOCIN], the Activity is reported as 23.7% in the series with Mus musculus [24] and -22.1% with Mus musculus [25].
